Assay results published in publication PMC8516733 (Biomedicine & pharmacotherapy = Biomedecine & …, 2021).
Where “and” joins values, the source holds several entries; their conditions need not be identical. Identical values can stand only once. Entries after “also recorded” stand apart in the source; their conditions may differ.

What was measured:
[1] = biological target: T1, cloned rat kappa opioid receptors (Rattus norvegicus, UniProt P34975); assay: cell-based; assay type: cell-based
[2] = test system: KOR; settings: cited from earlier work; for Duration of action in vivo: after a single dose
[3] = biological target: T1, cloned rat kappa opioid receptors; assay type: biochemical
[4] = biological target: cloned rat κappa opioid receptors (Rattus norvegicus, UniProt P34975); assay: Adenylyl cyclase assay; assay type: cell-based; settings: relative to Dyn (1–13)NH2; 50 μM forskolin
cloned rat κappa opioid receptors, sequence (P34975 whole entry): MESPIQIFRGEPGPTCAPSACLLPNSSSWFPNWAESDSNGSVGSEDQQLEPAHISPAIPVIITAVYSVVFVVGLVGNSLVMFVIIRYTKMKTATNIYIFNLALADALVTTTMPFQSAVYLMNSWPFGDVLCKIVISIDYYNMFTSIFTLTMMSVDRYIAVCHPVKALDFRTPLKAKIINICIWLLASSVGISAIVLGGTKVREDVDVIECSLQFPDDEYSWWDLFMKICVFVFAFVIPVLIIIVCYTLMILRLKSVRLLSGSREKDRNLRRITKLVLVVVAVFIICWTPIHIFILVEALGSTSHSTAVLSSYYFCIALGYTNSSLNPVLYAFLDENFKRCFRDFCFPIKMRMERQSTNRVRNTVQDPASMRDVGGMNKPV
Method in brief: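 CHO cells stably expressing the receptor were washed twice in F12 medium and labelled for 4 h with 12 μCi [3H]adenine. They were then incubated 40 min at 37 °C with forskolin, peptidase inhibitors (10 μM bestatin, 30 μM captopril, 50 μM l-leucyl-l-leucine) and test compound at 0.1–10,000 nM in 10-fold steps. The reaction was stopped with SDS/cAMP, then perchloric acid. [3H]cAMP was counted by scintillation, with [14C]cAMP used for recovery and crossover correction.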

T1 sequence (P34975 whole entry): as above

Compound	Effect of the compound alone on FMP fluorescence [1]	Efficacy, FMP blue [1]	Efficacy, [35S]GTPγS [3]	Efficacy, adenylyl cyclase [4]	further results
CC1C2Cc3ccc(O)cc3C1(C)CCN2CC1CC1 (single isomer, unassigned; (+)) [(+)-Cyclazocine, (+)-cyclazocine]	did not affect FMP fluorescence				
CC(C)[C@@H](CN1CC[C@@](C)(c2cccc(O)c2)[C@@H](C)C1)NC(=O)[C@H]1Cc2ccc(O)cc2CN1 [JDTic]					Duration of action in vivo [2]: lasting weeks after a single dose
CC(C)=CCN1CCC2(C)c3cc(O)ccc3CC1C2C (stereo not drawn) [Pentazocine, pentazocine]					Efficacy (relative) [1]: 0.44 ± 0.04; IC50 [1]: 0.0266 µM
Oc1ccc2c3c1O[C@H]1c4[nH]c5c(c4C[C@@]4(O)[C@@H](C2)N(CC2CC2)CC[C@]314)C[C@@]1(O)[C@H]2Cc3ccc(O)c4c3[C@@]1(CCN2CC1CC1)[C@H]5O4 [nor-BNI, nor-binaltorphimine]	Neither zyklophin nor nor-BNI alone influenced FMP fluorescence				Duration of action in vivo [2]: lasting weeks after a single dose
[N-Allyl-Tyr^1]zyklophin [JVA 3419]		0.15 ± 0.04	0.07 ± 0.17	0.33	
[N-Benzyl-Tyr^1,Dap(Ac)^8]Dyn A(1–11) amide [JVA 3416]		0.48 and 0.48 ± 0.10	0.26 ± 0.06	1.0	
[N-BenzylTyr^1,cyclo(D-Asp^5,Dap^8]Dyn (1–11) amide [Zyklophin]	Neither zyklophin nor nor-BNI alone influenced FMP fluorescence; also recorded: did not elicit a significant reduction in FMP fluorescence	0	0	0.23	Kb ([1]; read-out: KB from Schild regression, antagonism of U50,488): 0.564 µM; Duration of antagonism ([2]; after systemic administration): less than 12 h
[N-Methyl-Tyr^1]zyklophin [JVA 3418]		0.14 ± 0.03	0.10 ± 0.10	0.58	
zyklophin-(1–8) [JVA 3413]		0.22 ± 0.04	0.07 ± 0.14	0.35	
